Reference: ChEMBL document CHEMBL1255405 (Antimicrob Agents Chemother, 2010)

Assays:
[1] = Apparent oral clearance in Papua new Guinean women in second or third trimester of pregnancy using pharmacokinetic final covariate model at 450 mg/day, po administered as three divided doses in presence of sulfadoxine-pyrimethamine by HPLC method; format: ADME, organism-based; details: female, human, in vivo
Outline: (§1)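 Papua New Guinean women in the second or third trimester of pregnancy (n=30) and age-matched nonpregnant women (n=30) took CQ 450 mg (8.5 mg/kg/day) as whole tablets with water once daily for 3 days, plus single-dose sulfadoxine-pyrimethamine, without fasting. Plasma was sampled from baseline to 72 h and on days 7–42. CQ and DECQ were measured by HPLC (UV 340 nm) and analysed by population PK modelling, with weight-allometric scaling expressed relative to F.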

Homo sapiens [2] = assay: Central compartment volume of distribution in Papua new Guinean women in second or third trimester of pregnancy using pharmacokinetic base model at 450 mg/day, po administered as three divided doses in presence of sulfadoxine-pyrimethamine by HPLC method; format: ADME, organism-based; details: in vivo; outline: as §1
Homo sapiens [3] = assay: Central compartment volume of distribution in Papua new Guinean women in second or third trimester of pregnancy using pharmacokinetic final covariate model at 450 mg/day, po administered as three divided doses in presence of sulfadoxine-pyrimethamine by HPLC method; format: ADME, organism-based; details: in vivo; outline: as §1
Homo sapiens [4] = assay: Peripheral compartment volume of distribution in Papua new Guinean women in second or third trimester of pregnancy using pharmacokinetic base model at 450 mg/day, po administered as three divided doses in presence of sulfadoxine-pyrimethamine by HPLC method; format: ADME, organism-based; details: in vivo; outline: as §1
Homo sapiens [5] = assay: Peripheral compartment volume of distribution in Papua new Guinean women in second or third trimester of pregnancy using pharmacokinetic final covariate model at 450 mg/day, po administered as three divided doses in presence of sulfadoxine-pyrimethamine by HPLC method; format: ADME, organism-based; details: in vivo; outline: as §1
Homo sapiens [6] = assay: Central compartment volume of distribution in Papua new Guinean women in second or third trimester of pregnancy using pharmacokinetic base model assessed as monodesethychloroquine at 450 mg/day, po administered as three divided doses in presence of sulfadoxine-pyrimethamine by HPLC method; format: ADME, organism-based; details: in vivo; outline: as §1
Homo sapiens [7] = assay: (§2) Central compartment volume of distribution in Papua new Guinean women in second or third trimester of pregnancy using pharmacokinetic final covariate model assessed as monodesethychloroquine at 450 mg/day, po administered as three divided doses in presence of sulfadoxine-pyrimethamine by HPLC method; format: ADME, organism-based; details: in vivo; outline: as §1
Homo sapiens [8] = assay: Peripheral compartment volume of distribution in Papua new Guinean women in second or third trimester of pregnancy using pharmacokinetic base model assessed as monodesethychloroquine at 450 mg/day, po administered as three divided doses in presence of sulfadoxine-pyrimethamine by HPLC method; format: ADME, organism-based; details: in vivo; outline: as §1
Homo sapiens [9] = assay: as §2, with “Peripheral” for “Central”; format: ADME, organism-based; details: in vivo; outline: as §1
[10] = Cmax in women at 450 mg/day, po administered as three divided doses by HPLC method; format: ADME, organism-based; set-up: dose 450 mg/day, route oral; details: female, human, in vivo
Outline: (§3)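 Simulated values, not observed data. Final population PK model parameters were applied in NONMEM to hypothetical pregnant and nonpregnant women (n=1,000 each) generated with mvtnorm, with covariates such as weight drawn from the original subjects. Cmax, Tmax and AUC0-∞ of CQ and DECQ were derived for a range of plausible CQ regimens.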

[11] = Cmax in Papua new Guinean pregnant women at 450 mg/day, po administered as three divided doses by HPLC method; format: ADME, organism-based; set-up: dose 450 mg/day, route oral; details: female, human, in vivo; outline: as §3
[12] = Cmax in Papua new Guinean pregnant women at 600 mg/day, po administered as three divided doses by HPLC method; format: ADME, organism-based; set-up: dose 600 mg/day, route oral; details: female, human, in vivo; outline: as §3
[13] = Cmax in Papua new Guinean pregnant women at 750 mg/day, po administered as three divided doses by HPLC method; format: ADME, organism-based; set-up: dose 750 mg/day, route oral; details: female, human, in vivo; outline: as §3
[14] = AUC (0 to infinity) in women at 450 mg/day, po administered as three divided doses by HPLC method; format: ADME, organism-based; set-up: dose 450 mg/day, time infinity, route oral; details: female, human, plasma; outline: as §1
[15] = AUC (0 to infinity) in Papua new Guinean pregnant women at 450 mg/day, po administered as three divided doses by HPLC method; format: ADME, organism-based; set-up: dose 450 mg/day, time infinity, route oral; details: female, human, plasma; outline: as §1
[16] = AUC (0 to infinity) in Papua new Guinean pregnant women at 600 mg/day, po administered as three divided doses by HPLC method; format: ADME, organism-based; set-up: dose 600 mg/day, time infinity, route oral; details: female, human, plasma; outline: as §3
[17] = AUC (0 to infinity) in Papua new Guinean pregnant women at 750 mg/day, po administered as three divided doses by HPLC method; format: ADME, organism-based; set-up: dose 750 mg/day, route oral, time infinity; details: female, human, plasma; outline: as §3
Homo sapiens [18] = assay: Cmax in women assessed as monodesethychloroquine at 450 mg/day, po administered as three divided doses by HPLC method; format: ADME, organism-based; set-up: dose 450 mg/day, route oral; details: in vivo; outline: as §3
Homo sapiens [19] = assay: Cmax in Papua new Guinean pregnant women assessed as monodesethychloroquine at 450 mg/day, po administered as three divided doses by HPLC method; format: ADME, organism-based; set-up: dose 450 mg/day, route oral; details: in vivo; outline: as §3
Homo sapiens [20] = assay: Cmax in Papua new Guinean pregnant women assessed as monodesethychloroquine at 600 mg/day, po administered as three divided doses by HPLC method; format: ADME, organism-based; set-up: dose 600 mg/day, route oral; details: in vivo; outline: as §3
Homo sapiens [21] = assay: Cmax in Papua new Guinean pregnant women assessed as monodesethychloroquine at 750 mg/day, po administered as three divided doses by HPLC method; format: ADME, organism-based; set-up: dose 750 mg/day, route oral; details: in vivo; outline: as §3
Homo sapiens [22] = assay: AUC (0 to infinity) in women assessed as monodesethychloroquine at 450 mg/day, po administered as three divided doses by HPLC method; format: ADME, organism-based, Plasma; set-up: dose 450 mg/day, route oral, time infinity; details: in vivo; outline: as §1
Homo sapiens [23] = assay: AUC (0 to infinity) in Papua new Guinean pregnant women assessed as monodesethychloroquine at 450 mg/day, po administered as three divided doses by HPLC method; format: ADME, organism-based, Plasma; set-up: dose 450 mg/day, route oral, time infinity; details: in vivo; outline: as §1
Homo sapiens [24] = assay: AUC (0 to infinity) in Papua new Guinean pregnant women assessed as monodesethychloroquine at 600 mg/day, po administered as three divided doses by HPLC method; format: ADME, organism-based, Plasma; set-up: dose 600 mg/day, time infinity, route oral; details: in vivo; outline: as §3
Homo sapiens [25] = assay: AUC (0 to infinity) in Papua new Guinean pregnant women assessed as monodesethychloroquine at 750 mg/day, po administered as three divided doses by HPLC method; format: ADME, organism-based, Plasma; set-up: dose 750 mg/day, time infinity, route oral; details: in vivo; outline: as §3
[26] = Apparent oral clearance in Papua new Guinean women in second or third trimester of pregnancy using pharmacokinetic base model at 450 mg/day, po administered as three divided doses in presence of sulfadoxine-pyrimethamine by HPLC method; format: ADME, organism-based; details: female, human, in vivo; outline: as §1

Compound `CCN(CC)CCCC(C)Nc1ccnc2cc(Cl)ccc12` (stereo unspecified) [CHLOROQUINE] has a CL/F [1] of 488 mL/min, a Vc/F (Homo sapiens [2]) of 4160 L and a Vc/F (Homo sapiens [3]) of 4220 L. The Vp/F (Homo sapiens [4]) was 5200 L, the Vp/F (Homo sapiens [5]) was 5190 L and the Vc/F (Homo sapiens [6]) was 39.9 L. It also gave a Vc/F (Homo sapiens [7]) of 40 L, a Vp/F (Homo sapiens [8]) of 812 L and a Vp/F (Homo sapiens [9]) of 840 L. It also gave a Cmax [10] of 376 ng/mL, a Cmax [11] of 296 ng/mL and a Cmax [12] of 395 ng/mL. For the same compound, the Cmax [13] was 494 ng/mL, the AUC(0-inf) [14] was 50000 ng·h/mL and the AUC(0-inf) [15] was 35700 ng·h/mL. For the same compound, the AUC(0-inf) [16] was 47500 ng·h/mL, the AUC(0-inf) [17] was 59400 ng·h/mL and the Cmax (Homo sapiens [18]) was 186 ng/mL. For the same compound, the Cmax (Homo sapiens [19]) was 139 ng/mL, the Cmax (Homo sapiens [20]) was 185 ng/mL and the Cmax (Homo sapiens [21]) was 232 ng/mL. The AUC (Homo sapiens [22]) was 41255 ng·h/mL, the AUC (Homo sapiens [23]) was 23876 ng·h/mL and the AUC (Homo sapiens [24]) was 31835 ng·h/mL. It also gave an AUC (Homo sapiens [25]) of 39793 ng·h/mL and a CL/F [26] of 568 mL/min.
